Laboratory results: paper PMC5126733 (Journal of medicinal chemistry, 2015)

How the values were obtained:
[1] = system: progesterone receptor (PGR) mRNA expression in MCF-7 human breast cancer cells; test: Antagonism of β-estradiol; assay type: cell-based; conditions: MCF-7 cells, 1 μM compound, 10 nM E2, 24 h
How it was run: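 MCF-7 cells were grown in MEM with 10% FBS at 37 °C in 5% CO2, then preconditioned 72 h in charcoal-stripped FBS. They were treated 24 h with 1 μM test compound, vehicle (0.1% methanol) or a positive-control antiestrogen, all with 10 nM E2. PGR mRNA was measured by TaqMan RT-qPCR (40 cycles), normalized to GAPDH by 2−ΔΔCt, and expressed as % of E2-stimulated expression.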

[2] = system: postmenopausal women with breast cancer; conditions: five-year ATAC trial, anastrozole alone compared to tamoxifen alone; cited from earlier work
[3] = combination arm (with tamoxifen) of the ATAC trial; cited from earlier work
recombinant human ER-α = target: T1, recombinant human ER-α (Homo sapiens, UniProt P03372); conditions: at 100 μM compound; compound 7; cited from earlier work
T1 sequence (P03372 1-595): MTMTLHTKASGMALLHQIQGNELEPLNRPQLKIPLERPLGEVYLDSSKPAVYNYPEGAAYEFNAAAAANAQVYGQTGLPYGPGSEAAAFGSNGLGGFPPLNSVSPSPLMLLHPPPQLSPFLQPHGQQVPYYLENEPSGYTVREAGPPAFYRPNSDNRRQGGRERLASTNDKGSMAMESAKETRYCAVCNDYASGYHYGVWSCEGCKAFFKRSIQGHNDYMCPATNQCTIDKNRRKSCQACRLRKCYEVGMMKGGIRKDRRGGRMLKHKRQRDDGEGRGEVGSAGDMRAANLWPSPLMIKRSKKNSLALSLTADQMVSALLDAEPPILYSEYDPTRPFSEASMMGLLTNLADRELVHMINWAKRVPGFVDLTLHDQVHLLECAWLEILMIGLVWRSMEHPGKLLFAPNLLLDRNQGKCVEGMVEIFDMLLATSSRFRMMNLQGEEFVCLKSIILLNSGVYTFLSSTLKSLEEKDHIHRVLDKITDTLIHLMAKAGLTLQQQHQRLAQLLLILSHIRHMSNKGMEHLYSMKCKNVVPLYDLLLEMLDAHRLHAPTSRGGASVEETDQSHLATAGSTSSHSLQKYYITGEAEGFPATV

ER in MCF-7-2a cells = conditions: cited from earlier work
[4] = target: T2, recombinant human aromatase (CYP19) (Homo sapiens, UniProt P11511); test: Inhibition of recombinant human aromatase; assay type: biochemical; conditions: ratio of aromatase IC50 values vs compound 7
T2 sequence (P11511 1-503): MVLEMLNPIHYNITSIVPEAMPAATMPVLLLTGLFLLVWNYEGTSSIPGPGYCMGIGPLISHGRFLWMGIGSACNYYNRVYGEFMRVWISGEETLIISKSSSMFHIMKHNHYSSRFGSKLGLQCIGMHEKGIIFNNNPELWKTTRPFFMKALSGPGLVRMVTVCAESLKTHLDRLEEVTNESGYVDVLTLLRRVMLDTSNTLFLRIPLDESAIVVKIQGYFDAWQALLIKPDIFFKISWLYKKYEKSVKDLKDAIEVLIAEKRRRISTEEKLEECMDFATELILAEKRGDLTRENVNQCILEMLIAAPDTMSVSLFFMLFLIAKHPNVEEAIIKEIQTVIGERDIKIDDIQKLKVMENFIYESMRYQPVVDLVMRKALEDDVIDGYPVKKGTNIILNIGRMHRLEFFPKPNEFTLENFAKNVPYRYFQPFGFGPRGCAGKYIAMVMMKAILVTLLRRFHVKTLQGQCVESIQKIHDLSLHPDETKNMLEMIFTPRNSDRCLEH

Oc1ccc(C(Cn2ccnc2)=C(c2ccc(O)cc2)c2ccc(O)cc2)cc1 [Compound 18a, 4,4',4”-(3-(1H-Imidazol-1-yl)prop-1-ene-1,1,2-triyl)triphenol]
PGR mRNA expression level in the presence of 10 nM E2 (E2 alone = 100%) [1]: 26-31%

CC(C)(C#N)c1cc(Cn2cncn2)cc(C(C)(C)C#N)c1 [anastrozole]
improvement of disease-free survival [2]: 13%
reduction in occurrence of contralateral breast cancer [2]: 42%
reduction in risk of distant metastasis [2]: 14%
reduction in the time-to-recurrence [2]: 21%
lowering of serum concentration of anastrozole in the combination arm [3]: 27%

CCC(=C(c1ccc(O)cc1)c1ccc(O)cc1)c1ccccc1 [Compound 7]
ER-α percent competition (recombinant human ER-α): 80% competition
ER antagonist/agonist character (ER in MCF-7-2a cells): good ER antagonist without significant agonistic side effects

Oc1ccc(C(=C(Cn2ccnc2)c2ccc(O)c(F)c2)c2ccc(O)cc2)cc1 [Compound 18b, 4,4'-(2-(3-Fluoro-4-hydroxyphenyl)-3-(1H-imidazol-1-yl)prop-1-ene-1,1-diyl)diphenol]
PGR mRNA expression level in the presence of 10 nM E2 (E2 alone = 100%) [1]: 26-31%

Oc1ccc(C(=C(Cn2ccnc2)c2ccccc2)c2ccc(O)cc2)cc1 [Compound 12, 4,4'-(3-(1H-Imidazol-1-yl)-2-phenylprop-1-ene-1,1-diyl)diphenol]
fold improvement in aromatase inhibitory activity compared with 7 [4]: > 5000 fold
PGR mRNA expression level in the presence of 10 nM E2 (E2 alone = 100%) [1]: 26-31%

Nc1ccc(C(Cn2ccnc2)=C(c2ccc(O)cc2)c2ccc(O)cc2)cc1 [Compound 26, 4,4'-(2-(4-Aminophenyl)-3-(1H-imidazol-1-yl)prop-1-ene-1,1-diyl)diphenol]
PGR mRNA expression level in the presence of 10 nM E2 (E2 alone = 100%) [1]: 26-31%

Endoxifen
PGR mRNA expression level in the presence of 10 nM E2 (E2 alone = 100%) [1]: 10%
